From ChEMBL document CHEMBL4145474, “Discovery of novel piperonyl derivatives as diapophytoene desaturase inhibitors for the treatment of methicillin-, vancomycin- and linezolid-resistant Staphylococcus aureus infections” (Eur J Med Chem, 2018)
Activity calls are given as the source filed them. The calls are words filed in the database; no cut-off is given here.

Legend:
HepG2 = test: Cytotoxicity against human HepG2 cells assessed as reduction in cell viability after 72 hrs by CCK-8 assay; format: functional; conditions: HepG2, 72 h
Summary of the method: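 HepG2 or HEK-293T cells were seeded at 5000 per well and grown 24 h at 37 °C, 5% CO₂. Cells were then exposed to compound for 72 h; compound came from DMSO, diluted in medium to final DMSO <0.4%, with a DMSO-matched vehicle control. Viability was read by 10% CCK-8 for 1 h, absorbance 450 nm, in triplicate.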

[1] = target: T1, 4,4'-diapophytoene desaturase (4,4'-diaponeurosporene-forming) (Staphylococcus aureus (strain Newman)) (UniProt O07855); test: Inhibition of CrtN in methicillin-resistant Staphylococcus aureus USA300 LAC assessed as bacterial survival after 6 hrs by human whole blood assay (reference value: 14.33%)
T1 sequence (whole entry): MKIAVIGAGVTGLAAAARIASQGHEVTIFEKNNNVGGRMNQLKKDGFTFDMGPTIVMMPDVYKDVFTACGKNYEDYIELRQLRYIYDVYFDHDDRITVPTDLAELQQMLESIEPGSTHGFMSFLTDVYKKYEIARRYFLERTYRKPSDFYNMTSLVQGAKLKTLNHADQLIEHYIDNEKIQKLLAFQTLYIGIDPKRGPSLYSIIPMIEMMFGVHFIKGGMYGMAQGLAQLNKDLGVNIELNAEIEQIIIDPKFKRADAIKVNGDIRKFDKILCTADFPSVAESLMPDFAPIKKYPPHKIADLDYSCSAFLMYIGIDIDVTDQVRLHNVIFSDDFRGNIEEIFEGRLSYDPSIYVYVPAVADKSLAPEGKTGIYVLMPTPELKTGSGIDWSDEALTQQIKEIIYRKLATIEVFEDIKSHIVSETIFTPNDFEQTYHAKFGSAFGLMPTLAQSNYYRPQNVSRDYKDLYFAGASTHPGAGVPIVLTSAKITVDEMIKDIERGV
Summary of the method: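 Overnight cultures spun, resuspended in sterile PBS at 1 × 10⁷ CFU/mL, then mixed 1:10 with fresh whole blood from healthy human volunteers (final 1 × 10⁶ CFU/mL). Incubated 6 h at 37 °C; surviving CFU counted by plating dilutions on TSA. Two independent experiments.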

Staphylococcus aureus [2] = test: Antibacterial activity against methicillin-resistant Staphylococcus aureus USA400 MW2 assessed as decrease in bacterial survival at 1 uM after 24 hrs by H2O2 killing assay; format: functional, organism-based
[3] = target: T1, 4,4'-diapophytoene desaturase (4,4'-diaponeurosporene-forming) (Staphylococcus aureus (strain Newman)); test: Inhibition of CrtN in methicillin-resistant Staphylococcus aureus USA400 MW2 assessed as bacterial survival at 1 uM after 24 hrs by H2O2 killing assay (reference value: 26.33%)
Staphylococcus aureus [4] = test: Growth inhibition of wild type Staphylococcus aureus Newman at 0.2 mM incubated for overnight; format: functional, organism-based
Summary of the method: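 A 20 mM DMSO stock was diluted in TSB to 0.2 mM final, with a DMSO growth control. Dilutions were overlaid with paraffin and held 4 h at 37 °C. Overnight cultures were PBS-washed and added to a final OD600 ≈ 0.05. Plates were incubated overnight at 37 °C with OD600 read every 30 min.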

Staphylococcus aureus [5] = test: Inhibition of pigmentation in methicillin-resistant Staphylococcus aureus USA300 LAC after 48 hrs by spectrophotometric method; format: functional, organism-based
Summary of the method: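 Bacteria grown in 4 mL TSB for 48 h at 37 °C with compound serially diluted from DMSO, in duplicate; DMSO vehicle control and non-pigmented CrtN mutant as reference. Cells from 3 mL of culture washed twice with 0.01 M PBS and pigment extracted into methanol. Absorbance read at 450 nm; IC50 fitted from the concentration series.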

Staphylococcus aureus [6] = test: Antibacterial activity against vancomycin-intermediate methicillin-resistant Staphylococcus aureus Mu50 infected in BALB/c mouse assessed as decrease in bacterial survival in mouse kidney at 0.1 to 0.4 mg, ip bid administered 4.5 days before 24 hrs bacterial infection measured after 90 hrs; format: functional, organism-based
Summary of the method: (§1)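 6–8-week-old female BALB/c mice (SPF) dosed intraperitoneally twice daily over 4.5 d at 0.1 or 0.4 mg/bid. Pre-treatment started before infection; post-treatment started 6 h after infection. Vancomycin and linezolid controls given as pre-treatment at 0.4 mg/bid. Retro-orbital inoculation: Mu50 1.1 × 10⁹ CFU, NRS271 1.8 × 10⁸ CFU. Kidneys and livers homogenised in PBS/0.01% Triton X-100 and plated on TSA for CFU.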

Staphylococcus aureus [7] = test: Antibacterial activity against methicillin/linezolid-resistant Staphylococcus aureus NRS271 infected in BALB/c mouse assessed as decrease in bacterial survival in mouse liver at 0.1 to 0.4 mg, ip bid administered 4.5 days before 24 hrs bacterial infection measured after 90 hrs; format: functional, organism-based; summary of the method: as §1

Q: `CN(C/C=C/C=C/c1ccc(C(F)(F)F)cc1F)Cc1ccc2c(c1)OCO2.Cl` was tested. Which CC50 (HepG2) did it give?
A: The CC50 was 90.3 µM.

Q: And the Survival [1]?
A: Its Survival is 1.57%.

Q: And the Activity (Staphylococcus aureus [2])?
A: Its Activity is “inactive”.

Q: And the Survival [3]?
A: The Survival was 2.33%.

Q: And the “growth inhibition (GI)” value (Staphylococcus aureus [4])?
A: The value was “inactive”.

Q: And the IC50 (Staphylococcus aureus [5])?
A: Its IC50 is 0.0129 µM.

Q: What about the Activity (Staphylococcus aureus [6]) of the same compound?
A: The Activity was “Active”.

Q: And the Activity (Staphylococcus aureus [7])?
A: The Activity was “inactive”.
